ChEMBL document CHEMBL3108700, “Designing anti-inflammatory drugs from parasitic worms: a synthetic small molecule analogue of the Acanthocheilonema viteae product ES-62 prevents development of collagen-induced arthritis” (J Med Chem, 2013)
Activity calls are given as the source filed them. No rule for the calls is given here.

Legend:
[1] = biological target: T1, Toll-like receptor 9 (Mus musculus) (UniProt Q9EQU3); experiment: Inhibition of TLR9 in BALB/c mouse BMDM assessed as downregulation of CpG-stimulated IL-6 level at 5 ug/ml preincubated for 18 hrs followed by CpG challenge measured after 24 hrs by ELISA relative to control
T1 sequence (whole entry): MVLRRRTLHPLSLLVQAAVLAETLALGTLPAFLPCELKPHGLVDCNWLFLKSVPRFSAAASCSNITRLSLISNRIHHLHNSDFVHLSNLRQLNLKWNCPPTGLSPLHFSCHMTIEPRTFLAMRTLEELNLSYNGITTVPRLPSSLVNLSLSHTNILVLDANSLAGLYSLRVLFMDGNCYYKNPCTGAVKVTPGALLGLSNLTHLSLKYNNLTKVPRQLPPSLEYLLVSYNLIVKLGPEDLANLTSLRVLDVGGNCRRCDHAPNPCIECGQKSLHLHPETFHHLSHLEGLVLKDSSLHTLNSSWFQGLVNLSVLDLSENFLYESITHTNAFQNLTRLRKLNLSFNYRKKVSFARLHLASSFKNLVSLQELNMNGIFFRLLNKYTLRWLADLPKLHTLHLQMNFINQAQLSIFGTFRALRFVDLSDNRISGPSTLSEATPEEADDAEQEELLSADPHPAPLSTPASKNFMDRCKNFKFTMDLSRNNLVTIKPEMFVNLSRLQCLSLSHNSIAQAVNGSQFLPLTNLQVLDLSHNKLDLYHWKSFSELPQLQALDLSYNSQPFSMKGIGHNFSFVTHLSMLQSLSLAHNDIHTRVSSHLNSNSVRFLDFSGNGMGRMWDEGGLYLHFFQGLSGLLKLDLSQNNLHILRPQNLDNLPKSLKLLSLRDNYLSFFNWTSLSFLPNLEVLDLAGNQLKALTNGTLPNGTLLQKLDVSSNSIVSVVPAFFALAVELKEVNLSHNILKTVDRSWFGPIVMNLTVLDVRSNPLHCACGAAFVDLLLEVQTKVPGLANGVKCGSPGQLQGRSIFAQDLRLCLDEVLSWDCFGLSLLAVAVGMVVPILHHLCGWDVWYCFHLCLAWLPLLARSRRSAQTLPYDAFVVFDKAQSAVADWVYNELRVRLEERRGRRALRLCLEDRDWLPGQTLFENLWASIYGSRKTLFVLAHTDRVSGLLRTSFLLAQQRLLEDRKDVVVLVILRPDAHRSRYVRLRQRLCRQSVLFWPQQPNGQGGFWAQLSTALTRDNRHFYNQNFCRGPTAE
How it was run: (§1)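 BALB/c male bone marrow macrophages were differentiated 7 days with L929 supernatant (≥99% CD11b+/F4/80+). Cells were plated at 2 × 10^5/well in triplicate, rested overnight, and given compounds at 5 μg/mL for 18 h. They were then stimulated with 100 ng/mL S. minnesota LPS, 10 ng/mL Pam3CSK4 (BLP) or 0.01 μM CpG for 24 h. Supernatant IL-12p40 and IL-6 were measured by ELISA (sensitivity 16 pg/mL).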

[2] = biological target: T1, Toll-like receptor 9 (Mus musculus); experiment: Inhibition of TLR9 in BALB/c mouse BMDM assessed as downregulation of CpG-stimulated IL-12p40 level at 5 ug/ml preincubated for 18 hrs followed by CpG challenge measured after 24 hrs by ELISA relative to control; how it was run: as §1
[3] = biological target: T2, Toll-like receptor 4 (Mus musculus) (UniProt Q9QUK6); experiment: Inhibition of TLR4 in BALB/c mouse BMDM assessed as downregulation of LPS-stimulated IL-6 level at 5 ug/ml preincubated for 18 hrs followed by LPS challenge measured after 24 hrs by ELISA relative to control; how it was run: as §1
T2 sequence (whole entry): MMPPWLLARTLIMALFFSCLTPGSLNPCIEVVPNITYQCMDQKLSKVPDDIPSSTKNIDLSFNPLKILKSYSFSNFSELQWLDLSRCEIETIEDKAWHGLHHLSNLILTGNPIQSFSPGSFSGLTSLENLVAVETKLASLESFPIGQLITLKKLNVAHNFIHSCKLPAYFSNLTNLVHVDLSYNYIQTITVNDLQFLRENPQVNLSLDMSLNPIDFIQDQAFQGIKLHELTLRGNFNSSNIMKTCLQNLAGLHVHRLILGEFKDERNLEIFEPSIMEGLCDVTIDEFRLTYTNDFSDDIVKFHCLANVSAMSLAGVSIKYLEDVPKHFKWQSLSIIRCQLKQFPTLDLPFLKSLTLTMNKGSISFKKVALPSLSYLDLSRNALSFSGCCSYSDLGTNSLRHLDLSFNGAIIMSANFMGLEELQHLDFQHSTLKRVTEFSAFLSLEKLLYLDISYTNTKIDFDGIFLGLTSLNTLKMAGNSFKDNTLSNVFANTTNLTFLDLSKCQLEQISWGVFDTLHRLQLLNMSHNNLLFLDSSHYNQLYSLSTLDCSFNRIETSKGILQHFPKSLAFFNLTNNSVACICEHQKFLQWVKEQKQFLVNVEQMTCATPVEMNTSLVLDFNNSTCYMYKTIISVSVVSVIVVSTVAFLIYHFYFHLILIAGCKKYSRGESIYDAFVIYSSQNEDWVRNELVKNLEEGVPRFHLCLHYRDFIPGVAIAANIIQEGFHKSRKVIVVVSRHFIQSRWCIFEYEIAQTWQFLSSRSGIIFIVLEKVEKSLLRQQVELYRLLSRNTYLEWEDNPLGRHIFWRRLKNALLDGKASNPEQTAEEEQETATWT

TLR2/TLR6 (Mus musculus) [4] = biological target: T3, TLR2/TLR6 (Mus musculus) (UniProt Q9QUN7+Q9EPW9); experiment: Inhibition of TLR2/6 in BALB/c mouse BMDM assessed as downregulation of BLP-stimulated IL-6 level at 5 ug/ml preincubated for 18 hrs followed by BLP challenge measured after 24 hrs by ELISA relative to control; assay type: protein-complex assay; how it was run: as §1
[5] = biological target: T2, Toll-like receptor 4 (Mus musculus); experiment: Inhibition of TLR4 in BALB/c mouse BMDM assessed as downregulation of LPS-stimulated IL-12p40 level at 5 ug/ml preincubated for 18 hrs followed by LPS challenge measured after 24 hrs by ELISA relative to control; how it was run: as §1
TLR2/TLR6 (Mus musculus) [6] = biological target: T3, TLR2/TLR6 (Mus musculus); experiment: Inhibition of TLR2/6 in BALB/c mouse BMDM assessed as downregulation of BLP-stimulated IL-12p40 level at 5 ug/ml preincubated for 18 hrs followed by BLP challenge measured after 24 hrs by ELISA relative to control; assay type: protein-complex assay; how it was run: as §1

Row | inhibition [1] | inhibition [2] | inhibition [3] | inhibition (TLR2/TLR6 (Mus musculus) [4]) | inhibition [5] | inhibition (TLR2/TLR6 (Mus musculus) [6]) | SMILES
1 | inactive | inactive | inactive | inactive | inactive | inactive | O=S(=O)(Cc1ccc(F)cc1)NCCN1CCOCC1
2 | Active | Active | inactive | inactive | Active | inactive | O=C(Cc1ccccc1)NCCN1CCOCC1
3 | inactive | inactive | inactive | inactive | inactive | inactive | O=S(=O)(Cc1ccc(F)cc1)NCCN1CCCC1
4 | inactive | inactive | inactive | inactive | Active | Active | COc1ccc2c(CS(=O)(=O)NCCN3CCOCC3)cc(=O)oc2c1
5 | inactive | inactive | inactive | inactive | inactive | inactive | O=S(=O)(Cc1ccccc1)NCCN1CCOCC1
6 | inactive | inactive | inactive | inactive | inactive | inactive | O=S(=O)(Cc1ccc(Br)cc1)NCCN1CCCC1
7 | inactive | inactive | inactive | Active | inactive | inactive | O=S(=O)(CCCN1CCOCC1)Cc1ccc(Br)cc1
8 | inactive | inactive | inactive | Active | inactive | inactive | O=S(=O)(Cc1ccc2ccccc2c1)NCCN1CCCC1

Further lines, the molecule ahead of its results:

Row | SMILES | inhibition [1] | inhibition [2] | inhibition [3] | inhibition (TLR2/TLR6 (Mus musculus) [4]) | inhibition [5] | inhibition (TLR2/TLR6 (Mus musculus) [6])
9 | Cc1ccc(CS(=O)(=O)CCN2CCCC2)cc1 | inactive | inactive | Active | Active | Active | Active
10 | COc1cccc(C(=O)NCCCN(C)C)c1 | Active | inactive | inactive | inactive | Active | inactive
11 | CN(C)CCS(=O)(=O)Nc1ccc(F)cc1 | inactive | inactive | inactive | inactive | Active | inactive
12 | CN(C)CCN(C)CCS(=O)(=O)Nc1ccc(F)cc1 | inactive | inactive | inactive | inactive | Active | inactive
13 | O=C(Cc1ccccc1)NCCN1CCCC1 | Active | Active | Active | Active | Active | inactive
14 | CN(C)CCNCCS(=O)(=O)c1ccccc1 | inactive | inactive | inactive | inactive | inactive | inactive
15 | COc1ccc2c(CS(=O)(=O)NCCN(C)C)cc(=O)oc2c1 | inactive | inactive | inactive | inactive | Active | Active
16 | CC[C@@H](C)NCCS(=O)(=O)Cc1cccc(F)c1 | inactive | inactive | inactive | Active | inactive | Active
17 | CC[C@H](C)NCCS(=O)(=O)c1ccccc1 | inactive | inactive | inactive | inactive | inactive | inactive
18 | CN(C)CCNC(=O)Cc1ccccc1 | Active | inactive | inactive | inactive | Active | inactive
19 | O=S(=O)(CCN1CCOCC1)Nc1ccc(F)cc1 | inactive | inactive | inactive | inactive | Active | inactive
20 | CN(C)CCN(C)CCS(=O)(=O)Cc1ccc(F)cc1 | inactive | inactive | inactive | inactive | inactive | Active
21 | CN(C)CCNS(=O)(=O)Cc1ccc(Br)cc1 | inactive | inactive | inactive | inactive | inactive | inactive
22 | C[N+](C)(C)CCS(=O)(=O)Cc1ccc(Br)cc1 | inactive | inactive | inactive | inactive | inactive | inactive
23 | Cc1ccc(CNS(=O)(=O)CCN(C)C)cc1 | inactive | inactive | inactive | inactive | inactive | inactive
24 | Cc1ccc(CNS(=O)(=O)CCN2CCCC2)cc1 | inactive | inactive | inactive | inactive | inactive | inactive
